Data published in ChEMBL document CHEMBL1155063 (Bioorg Med Chem, 2008).

Experiments:
HCT-15 = test: Growth percent of human HCT15 cells at 10 uM after 48 hrs by MTT assay; conditions: HCT-15, 48 h
COLO 205 = test: Cytotoxicity against human COLO205 cells at 10 uM after 48 hrs by MTT assay; format: functional; conditions: COLO 205, 48 h, values are per cent of control
Outline: (§1)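 Single-dose screen on the NCI 60-cell-line panel, run to the Developmental Therapeutics Program protocol (one-dose mean graph). Each value is the growth percentage of treated cells against untreated control cells.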

[1] = Cytotoxicity against human H1299 cells at 10 uM after 48 hrs by MTT assay realtive to control; format: functional; conditions: NCI-H1299, 48 h
Outline: (§2)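 H1299 non-small-cell lung cells were kept in RPMI 1640 with 10% FBS and penicillin/streptomycin at 37 °C under 5% CO2. About 2 × 10^3 cells per well were pre-incubated for 24 h. Compound was added from freshly made DMSO solution diluted in complete medium and left for 48 h. MTT was then added for 4 h at 37 °C, followed by 20% SDS/50% DMF lysis buffer for 16 h at 37 °C, and absorbance read at 550 nm.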

SF-539 = test: Cytotoxicity against human SF539 cells at 10 uM after 48 hrs by MTT assay; format: functional; conditions: SF-539, 48 h, values are per cent of control
Outline: as §1

NCI-H23 = test: Cytotoxicity against human NCI-H23 cells at 10 uM after 48 hrs by MTT assay; format: functional; conditions: NCI-H23, 48 h
Outline: as §1

Malme-3M = test: Cytotoxicity against human MALME3M cells at 10 uM after 48 hrs by MTT assay; format: functional; conditions: values are per cent of control
Outline: as §1

K562 = test: Cytotoxicity against human K562 cells at 10 uM after 48 hrs by MTT assay; format: functional; conditions: K562, 48 h
Outline: as §1

SR = test: Cytotoxicity against human SR cells at 10 uM after 48 hrs by MTT assay; format: functional
Outline: (§3)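 Single-dose screen in the NCI 60-cell-line panel, run according to the Developmental Therapeutics Program protocol (one-dose mean graph). The result is the growth percentage of treated cells relative to untreated control cells.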

RPMI-8226 = test: Cytotoxicity against human RPMI-8226 cells at 10 uM after 48 hrs by MTT assay; format: functional; conditions: RPMI-8226, 48 h
Outline: as §1

MCF7 = test: Cytotoxicity against human MCF7 cells at 10 uM after 48 hrs by MTT assay; format: functional; conditions: MCF7, 48 h, values are per cent of control
Outline: as §1

[2] = Cytotoxicity against human H1299 cells at 100 uM after 48 hrs by MTT assay realtive to control; format: functional; conditions: NCI-H1299, 48 h
Outline: as §2

SK-MEL-2 = test: Cytotoxicity against human SK-MEL-2 cells at 10 uM after 48 hrs by MTT assay; format: functional; conditions: SK-MEL-2, 48 h, values are per cent of control
Outline: as §1

HCT-116 = test: Growth percent of human HCT116 cells at 10 uM after 48 hrs by MTT assay; conditions: HCT-116, 48 h
[3] = biological target: T1, Telomerase reverse transcriptase (Homo sapiens, UniProt O14746); test: Effect on human TERT expressed in H1299 cells at 100 uM after 24 hrs by SEAP assay relative to control
ACHN = test: Cytotoxicity against human ACHN cells at 10 uM after 48 hrs by MTT assay; format: functional
Outline: as §1

[4] = Cytotoxicity against human TERT immortalized BJ1 cells at 100 uM after 48 hrs by MTT assay relative to control; format: cell-based, BJ
Outline: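 hTERT-immortalized BJ1 fibroblasts were grown in DMEM with 10% FCS, 1 mM pyruvate and 4 mM […]. Cells (about 2 × 10^3 per well) were seeded and held 24 h at 37 °C. Compounds were freshly dissolved in DMSO, diluted into medium and left on the cells 48 h. MTT was added for 4 h, then SDS/DMF lysis buffer for 16 h. Absorbance was read at 550 nm and expressed relative to untreated cells (100%).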

SK-MEL-5 = test: Cytotoxicity against human SK-MEL-5 cells at 10 uM after 48 hrs by MTT assay; format: functional; conditions: SK-MEL-5, 48 h, values are per cent of control
Outline: as §1

HCC 2998 = test: Growth percent of human HCC2998 cells at 10 uM after 48 hrs by MTT assay; conditions: HCC 2998, 48 h
SK-OV-3 = test: Cytotoxicity against human SKOV3 cells at 10 uM after 48 hrs by MTT assay; format: functional; conditions: SK-OV-3, 48 h
Outline: as §1

U-251 = test: Cytotoxicity against human U251 cells at 10 uM after 48 hrs by MTT assay; format: functional; conditions: U-251, 48 h, values are per cent of control
Outline: as §3

HCT-29 = test: Growth percent of human HCT29 cells at 10 uM after 48 hrs by MTT assay; conditions: HCT-29, 48 h
SF-268 = test: Cytotoxicity against human SF268 cells at 10 uM after 48 hrs by MTT assay; format: functional; conditions: SF-268, 48 h, values are per cent of control
Outline: as §1

OVCAR-4 = test: Cytotoxicity against human OVCAR4 cells at 10 uM after 48 hrs by MTT assay; format: functional; conditions: OVCAR-4, 48 h
Outline: as §1

SNB-19 = test: Cytotoxicity against human SNB19 cells at 10 uM after 48 hrs by MTT assay; format: functional; conditions: SNB-19, 48 h, values are per cent of control
Outline: as §1

[5] = biological target: T1, Telomerase reverse transcriptase; test: Effect on human TERT expressed in H1299 cells at 10 uM after 24 hrs by SEAP assay relative to control
TK-10 = test: Cytotoxicity against human TK10 cells at 10 uM after 48 hrs by MTT assay; format: functional; conditions: TK-10, 48 h, values are per cent of control
Outline: as §3

BT-549 = test: Cytotoxicity against human BT549 cells at 10 uM after 48 hrs by MTT assay; format: functional; conditions: BT-549, 48 h
Outline: as §1

SN12C = test: Cytotoxicity against human SN12C cells at 10 uM after 48 hrs by MTT assay; format: functional
Outline: as §1

LOX IMVI = test: Cytotoxicity against human LOXIMVI cells at 10 uM after 48 hrs by MTT assay; format: functional; conditions: values are per cent of control
Outline: as §1

[6] = biological target: T1, Telomerase reverse transcriptase; test: Effect on human TERT expressed in BJ1 cells at 1 uM after 24 hrs by SEAP assay realtive to control; conditions: BJ
OVCAR-3 = test: Cytotoxicity against human OVCAR-3 cells at 10 uM after 48 hrs by MTT assay; format: functional; conditions: OVCAR-3, 48 h
Outline: as §1

OVCAR-8 = test: Cytotoxicity against human OVCAR8 cells at 10 uM after 48 hrs by MTT assay; format: functional; conditions: OVCAR-8, 48 h
Outline: as §1

KM12 = test: Cytotoxicity against human KM12 cells at 10 uM after 48 hrs by MTT assay; format: functional; conditions: KM12, 48 h
Outline: as §1

NCI-H226 = test: Cytotoxicity against human NCI-H226 cells at 10 uM after 48 hrs by MTT assay; format: functional; conditions: NCI-H226, 48 h
Outline: as §1

T1 sequence (O14746 whole entry): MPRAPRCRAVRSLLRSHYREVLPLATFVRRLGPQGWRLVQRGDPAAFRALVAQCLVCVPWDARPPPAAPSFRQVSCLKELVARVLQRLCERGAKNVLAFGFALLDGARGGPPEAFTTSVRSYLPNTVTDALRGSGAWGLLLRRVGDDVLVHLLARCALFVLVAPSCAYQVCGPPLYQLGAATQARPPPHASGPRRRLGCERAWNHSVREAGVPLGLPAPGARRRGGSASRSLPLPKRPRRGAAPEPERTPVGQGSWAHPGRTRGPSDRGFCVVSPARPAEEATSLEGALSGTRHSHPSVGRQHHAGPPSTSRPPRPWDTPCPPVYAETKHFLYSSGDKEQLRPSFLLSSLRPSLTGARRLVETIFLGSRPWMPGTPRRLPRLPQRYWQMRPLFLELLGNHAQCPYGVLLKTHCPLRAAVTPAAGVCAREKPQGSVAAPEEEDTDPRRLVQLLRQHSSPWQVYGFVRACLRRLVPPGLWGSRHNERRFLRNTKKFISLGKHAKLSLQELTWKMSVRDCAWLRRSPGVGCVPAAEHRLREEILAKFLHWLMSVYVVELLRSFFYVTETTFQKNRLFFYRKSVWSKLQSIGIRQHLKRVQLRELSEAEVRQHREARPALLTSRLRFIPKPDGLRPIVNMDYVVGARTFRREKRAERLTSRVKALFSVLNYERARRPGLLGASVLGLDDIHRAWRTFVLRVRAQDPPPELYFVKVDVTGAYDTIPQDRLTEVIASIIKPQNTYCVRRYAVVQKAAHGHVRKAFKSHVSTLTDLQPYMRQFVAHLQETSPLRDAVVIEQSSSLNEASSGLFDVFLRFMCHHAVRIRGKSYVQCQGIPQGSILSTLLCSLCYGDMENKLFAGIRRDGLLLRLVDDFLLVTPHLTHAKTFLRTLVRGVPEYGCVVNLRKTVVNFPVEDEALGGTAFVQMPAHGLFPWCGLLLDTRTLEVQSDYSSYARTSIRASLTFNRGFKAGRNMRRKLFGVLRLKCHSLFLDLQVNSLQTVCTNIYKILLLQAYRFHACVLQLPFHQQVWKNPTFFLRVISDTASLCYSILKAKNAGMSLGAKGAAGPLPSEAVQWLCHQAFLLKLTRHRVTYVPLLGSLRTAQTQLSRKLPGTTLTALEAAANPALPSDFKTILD

residual activity [3] [%]	SMILES	growth percent at 10 µM (HCT-15) [%]	growth, % of control at 10 µM (COLO 205) [%]	viability at 10 µM [1] [%]	growth, % of control at 10 µM (SF-539) [%]	growth percent at 10 µM (NCI-H23) [%]	growth, % of control at 10 µM (Malme-3M) [%]	growth percent at 10 µM (K562) [%]	growth percent at 10 µM (SR) [%]	growth percent at 10 µM (RPMI-8226) [%]	growth, % of control at 10 µM (MCF7) [%]	viability at 100 µM [2] [%]	growth, % of control at 10 µM (SK-MEL-2) [%]	growth percent at 10 µM (HCT-116) [%]	growth percent at 10 µM (ACHN) [%]	viability at 48 h, 100 µM [4] [%]	growth, % of control at 10 µM (SK-MEL-5) [%]	growth percent at 10 µM (HCC 2998) [%]	growth percent at 10 µM (SK-OV-3) [%]	growth, % of control at 10 µM (U-251) [%]	further results
74	CC(=O)Nc1ccc2c(c1)C(=O)c1cc(NC(C)=O)ccc1C2=O	93.9	120	83	103	94.2	111	98.5	3.61	121	96.9	55	30.1	102	96.9	91	109	105	101	95.1	growth percent at 10 µM (HCT-29): 107%; growth, % of control at 10 µM (SF-268): 114%; growth percent at 10 µM (OVCAR-4): 104%; growth, % of control at 10 µM (SNB-19): 94.4%; residual activity [5]: 87%; growth, % of control at 10 µM (TK-10): 118%; growth percent at 10 µM (BT-549): 93.3%; growth percent at 10 µM (SN12C): 113%; growth, % of control at 10 µM (LOX IMVI): 99%; residual activity [6]: 123%; growth percent at 10 µM (OVCAR-3): 111%; growth percent at 10 µM (OVCAR-8): 99.8%; growth percent at 10 µM (KM12): 106%
17	O=C(CCN1CCCC1)Nc1ccc2c(c1)C(=O)c1cc(NC(=O)CCN3CCCC3)ccc1C2=O	56.1	-29	54	33.8	31.5	47	6.4	19.8	47.9	13.3	12	-45.2	10.5	29.6	39	56.9	20	27.1	18.2	growth percent at 10 µM (NCI-H226): 41.1%; growth percent at 10 µM (HCT-29): 19.5%; growth, % of control at 10 µM (SF-268): 26.7%; growth percent at 10 µM (OVCAR-4): 49.8%; growth, % of control at 10 µM (SNB-19): 67%; residual activity [5]: 29%; growth, % of control at 10 µM (TK-10): 31.2%; growth percent at 10 µM (BT-549): 76.9%; growth percent at 10 µM (SN12C): 6.68%; growth, % of control at 10 µM (LOX IMVI): 30.7%; growth percent at 10 µM (OVCAR-3): 36.9%; growth percent at 10 µM (OVCAR-8): 19.6%; growth percent at 10 µM (KM12): 32.5%
